The list is not random: actives were taken first. Their share in the collection is about 2.1%.
PGC1a acetyl inh = PGC1a acetylation modulation, inhibitor mode; AID 651687; U2OS PGC1a acetylation, AlphaScreen anti-acetyl-lysine; with virally co-expressed GCN5 acetyltransferase; inhibition, % at 15.6 µM; hit rate 0.17% among 350,000;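 active = every replicate shows inhibition of at least 40%; inconclusive = mean inhibition at least 40% but some replicate below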;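 note: 0% = neutral control wells and 100% = positive control wells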
EWS-Fli block = blocks EWS/Fli oncoprotein-driven transcription | A673 NR0B1-luciferase reporter, viability-normalised | inhibition, % at 12.6 µM | hit rate 0.67% among 350,000 | AID 651661;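 active = mean inhibition of at least 50% after viability correction, with every replicate also passing that limit; inconclusive = mean reaches 50% but only one of two replicates passes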;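 note: firefly luciferase signal divided by Alamar Blue viability fluorescence both relative to DMSO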
PAX8 reporter = lowers PAX8-driven luciferase in RMG-I cells; RMG-I TPO-luciferase reporter, SteadyGlo, 24 h; inhibition, % at 12.6 µM; hit rate 1.2% among 360,000;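 active = mean replicate inhibition at least 60% with every replicate also reaching 60%; inconclusive = only one of the two criteria is met; inactive = mean below 60% and not all replicates reaching 60%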;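 note: luciferase light reporting Pax8 driven TPO promoter activity; plate controls were median of neutral control wells for no effect and mitoxantrone controls for full effect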
INS-1E GSIS act = primary screen for activators of insulin secretion dependent on glucose, INS-1E cells, GLuc reporter luminescence. INS-1E GLuc reporter insulin secretion, 2-3 h. activation, % at 16.6 µM. hit rate 0.61% among 370,000;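 active = lowest replicate activation of at least 40%, so every replicate reaches that level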;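 note: 0% = median of neutral control wells and 100% = median of IBMX positive control wells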
Xi reactivation = reactivates the inactive X chromosome in mouse fibroblasts. XiGFP mouse fibroblasts, % GFP-positive cells imaging, 3 d; cells co-treated with 5-aza-dC sensitizer; scaled so ellipticine positive control = 100%. activation, % at 7.58 µM. hit rate 0.055% among 360,000. AID 743238;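 active = mean normalized replicate activation at least 10% and every replicate at or above 10%; inconclusive = only one of the two criteria met; inactive = mean below 10% and not all replicates reach 10%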;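 note: 0% = median of on-plate neutral control wells and 100% = ellipticine 6 µM median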
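Assay system: SV40-immortalized XiGFP fibroblast cells, line 68-5-11; buffer or medium: DMEM plus 5-aza-dC sensitizer; compound: one concentration, pinned; timing: compounds 3 days, fix/stain 15 min at room temperature; benchmarks: positive control ellipticine, 6 µM final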
MLL AF4-AF9 inh = inhibitors of human MLL-AF4/AF9 interaction. AlphaScreen, biotin-AF4 peptide binding to FLAG-AF9. inhibition, % at 10 µM. hit rate 0.47% among 350,000. AID 651704;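 active = every replicate reaching a set inhibition limit, whatever the replicate mean, cut at about 25% in these data; inconclusive = mean inhibition reaches that limit but some replicates miss it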;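 note: 0% = plate neutral control median and 100% = total signal loss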
Target sequence (P42568 whole entry, looked up): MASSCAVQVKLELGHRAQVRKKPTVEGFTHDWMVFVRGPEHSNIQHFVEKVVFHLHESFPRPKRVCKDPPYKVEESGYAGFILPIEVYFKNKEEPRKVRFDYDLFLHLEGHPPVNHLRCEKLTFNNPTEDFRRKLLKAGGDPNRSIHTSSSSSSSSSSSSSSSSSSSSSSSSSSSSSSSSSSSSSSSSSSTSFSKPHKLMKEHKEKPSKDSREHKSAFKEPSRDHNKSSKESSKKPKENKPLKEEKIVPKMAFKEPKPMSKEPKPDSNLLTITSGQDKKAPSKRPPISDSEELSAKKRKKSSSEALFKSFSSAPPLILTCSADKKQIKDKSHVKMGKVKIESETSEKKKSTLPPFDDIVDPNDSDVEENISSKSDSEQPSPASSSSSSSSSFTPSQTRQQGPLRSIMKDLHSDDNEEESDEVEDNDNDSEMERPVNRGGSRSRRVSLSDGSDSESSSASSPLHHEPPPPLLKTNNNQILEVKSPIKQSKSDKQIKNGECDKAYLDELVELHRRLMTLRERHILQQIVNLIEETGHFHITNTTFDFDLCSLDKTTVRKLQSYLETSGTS
Numbers without * were called inactive; u = inconclusive; x = no result given.

SMILES | PGC1a acetyl inh | EWS-Fli block | PAX8 reporter | INS-1E GSIS act | Xi reactivation | MLL AF4-AF9 inh
CCCC(=O)Nc1ccc2c(c1)OC[C@H](C)N(C)C[C@H](C)[C@@H](OC)CN(C)C2=O | x | x | x | 4.7 | 0.0 | -3.8
C[C@H](CO)N1C[C@H](C)[C@@H](CN(C)Cc2ccc(C(=O)Nc3ccccc3N)cc2)OCCCC[C@H](C)Oc2ccc(N(C)C)cc2C1=O | x | x | x | 16.8 | -0.4 | x
C[C@@H]1CN([C@@H](C)CO)C(=O)c2cc(NS(C)(=O)=O)ccc2O[C@@H](C)CCCCO[C@H]1CN(C)C(=O)NC1CCCCC1 | -6.8 | x | -29.9 | 21.2 | 0.0 | -12.1
C[C@H](CO)N1C[C@H](C)[C@@H](CN(C)C(=O)Nc2cc(F)ccc2F)Oc2cc(/C=C/c3ccccc3)ccc2S1(=O)=O | -15.6 | 22.3 | 66.4* | -2.6 | -0.2 | -2.9
O=C(O)CCCCC1SCC2NC(=O)NC21 (centres undefined) | 3.1 | -5.1 | x | 15.0 | x | 70.3*
C[C@@H]1ON(C)[C@H]2C[C@H]3c4[nH]c5c(-c6cccc(Cl)c6)cccc5c4CCN3C(=O)[C@@H]12 | x | 6.2 | 23.0 | -16.3 | 2.1 | x
CCN(CC)C1Oc2cc3c(cc2C(c2cc(OC)c(O)c(OC)c2)C1C)OCO3 (centres undefined) | -7.7 | 2.8 | 1.5 | -11.2 | 0.0 | 6.1
CC(=O)NCCNc1nc(NC(C)C)nc2cc(-c3ccccc3)sc12 | 6.1 | 3.8 | -1.4 | -4.9 | 0.6 | 9.0
C[C@@H]1CCCCO[C@@H](CN(C)Cc2ccc(Cl)c(Cl)c2)[C@H](C)CN([C@@H](C)CO)C(=O)c2cc(N(C)C)ccc2O1 | -10.8 | -19.8 | -42.7 | -2.7 | -0.6 | 40.2*
C=CC(=O)Nc1sc2c(c1C(N)=O)CCCC2 | x | -13.1 | 80.0* | x | 0.0 | 2.3
Cc1ccc(NC2=C/C(=N\S(=O)(=O)c3cccs3)c3ccccc3C2=O)c(C)c1 | 92.9* | x | x | x | x | x
O=C1/C(=C\c2ccccc2)SC(=S)N1CCC(=O)N1CCCCC1CCO (centres undefined) | 8.0 | x | 48.1 | -0.5 | 0.0 | 7.6
C[C@H]1CN([C@@H](C)CO)C(=O)c2cc(NC(=O)CCN3CCOCC3)ccc2O[C@@H]1CN(C)Cc1ccc(-c2ccccc2)cc1 | 3.8 | x | -10.8 | 5.1 | -0.4 | 9.3
CN1CCN(Cc2ccc(Sc3ccc(Cl)cc3)c([N+](=O)[O-])c2)CC1 | x | 1.7 | 2.7 | 1.3 | -0.1 | 21.2
COc1ccc(/C=N/Nc2cc(N3CCCC3)nc(N3CCCC3)n2)cc1 | x | 5.8 | 68.2* | 0.5 | 0.0 | 12.0
CCN1C(=O)N[C@H]2C[C@H](C(=O)N3CCCC3)[C@H](C)[C@H](c3ccccc3)C[C@H]21 | x | 1.2 | -6.2 | 9.9 | 0.0 | -4.3
COc1cc(-c2nc(-c3cccnc3)no2)cc(OC)c1OC | 7.4 | x | -7.0 | 15.3 | 0.2 | x
C[C@@H]1CN([C@@H](C)CO)C(=O)c2cc(N(C)C)ccc2O[C@@H](C)CCCCO[C@@H]1CN(C)Cc1ccc(C(F)(F)F)cc1 | -5.9 | -4.0 | 9.5 | 0.5 | 1.0 | 39.1*
Cc1nnc(N/N=C/c2cccc(C(F)(F)F)c2)n1N | -0.4 | -1.6 | 108.1* | -19.9 | 0.4 | 3.5
COc1ccc(NC(=O)N2CC3(C2)CN(CC2CC2)[C@H](CO)c2c3c3ccc(OC)cc3n2C)cc1 | -2.5 | -2.7 | -31.0 | -4.4 | 0.3 | -1.5
Nc1ccccc1C#CC(=O)c1ccccc1 | x | 66.5* | 10.5 | 70.7 | 0.3 | 1.8
Cc1nnc(N/N=C/c2ccccc2C(F)(F)F)n1N | 3.3 | -6.4 | 84.8* | 0.2 | 0.0 | -2.5
C[C@@H]1CCCCO[C@H](CN(C)CC2CCCCC2)[C@H](C)CN([C@H](C)CO)C(=O)c2cc(NC(=O)CCC(F)(F)F)ccc2O1 | -2.8 | -5.6 | 15.4 | -0.6 | -0.1 | x
NC(=O)CC(NC(=O)Cc1cccc2ccccc12)c1ccc(NC2CCN(Cc3ccccc3)CC2)c([N+](=O)[O-])c1 (centres undefined) | 6.0 | 4.1 | -20.4 | 2.3 | 0.0 | 53.6*
C[C@@H]1CN([C@@H](C)CO)C(=O)c2cc(NC(=O)Nc3ccc(C(F)(F)F)cc3)ccc2O[C@@H]1CN(C)Cc1ccc(C(F)(F)F)cc1 | 1.9 | 7.3 | -0.5 | 5.4 | 0.3 | -1.5
SMILES | PGC1a acetyl inh | EWS-Fli block | PAX8 reporter | INS-1E GSIS act | Xi reactivation | MLL AF4-AF9 inh
CC(=O)CSc1nnc(C(F)(F)F)n1C | 7.5 | 8.2 | -17.9 | -6.0 | 0.9 | 33.2*
C[C@H](CO)N1C[C@H](C)[C@@H](CN(C)C(=O)Cc2ccccc2)OCCCC[C@H](C)Oc2ccc(NS(=O)(=O)c3ccc(F)cc3)cc2C1=O | 9.6 | 14.9 | -3.1 | -16.6 | 0.3 | x
O=C(Nc1cc(C(F)(F)F)ccc1N1CCOCC1)C1=NN(c2ccccc2)C(=O)CC1 | x | x | 80.4* | -13.2 | 0.0 | 11.1
CCOc1cc(C(=O)N(C)CC(=O)Nc2cccc3ccccc23)ccc1OC | 4.5 | 6.4 | 4.9 | 56.6* | 0.0 | 1.0
COc1ccc(S(=O)(=O)N(C)C[C@H]2Oc3ccc(NC(=O)Nc4ccc(C(F)(F)F)cc4)cc3C(=O)N([C@H](C)CO)C[C@@H]2C)cc1 | 6.9 | 1.1 | 93.5* | -3.8 | 0.3 | 0.4
CC(=O)NCCC(=O)Nc1nc(-c2cccs2)c(-c2cccs2)s1 | x | -11.3 | -5.7 | 24.9 | 0.0 | x
CCOc1nc(CC(C)C)c2c(c1C#N)CC(C)(C)OC2 | -7.2 | 15.0 | 6.3 | 51.2* | -0.3 | -5.7
O=C1CC(Sc2nnc(-c3ccccc3)o2)C(=O)N1c1ccccc1 (centres undefined) | -4.9 | x | 71.8* | 86.5* | x | x
CCCCCCC[N+](CC)(CC)CCCCc1ccc(Cl)cc1 | 14.1 | 19.2 | 87.4* | x | -0.1 | -4.9
CC(C)C(=O)N1CCN(c2ccc(NC(=O)c3ccc([N+](=O)[O-])o3)cc2)CC1 | x | 34.6 | 97.2* | -16.4 | 0.9 | 3.1
Cc1ccccc1OCCc1c(C)[nH]c(=S)[nH]c1=O | x | 54.9* | 39.4 | 1.0 | 0.3 | 0.2
C[C@@H]1CCCCO[C@@H](CN(C)Cc2ccc(Cl)c(Cl)c2)[C@H](C)CN([C@H](C)CO)C(=O)c2cc(NC(=O)c3ccccc3)ccc2O1 | -17.2 | 29.3 | 96.6* | -23.7 | 0.2 | -2.4
COc1ccc(-c2cn(CC[C@H]3CC[C@H](NC(=O)Cc4ccccn4)[C@@H](CO)O3)nn2)cc1 | 1.8 | -8.2 | 85.7* | 2.3 | -0.1 | 2.8
CC(=O)N1CCN(C(=O)c2cc(C)nc3ccccc23)CC1 | x | 5.1 | 5.3 | 5.1 | 0.0 | 1.4
CCOC(=O)C1=C(COC(=O)/C=C/c2cccc(OC)c2OC)NC(=O)NC1C (centres undefined) | 6.1 | -1.2 | x | 57.4* | 0.1 | 2.5

Assay outcomes (PubChem)
